Reference: ChEMBL document CHEMBL4689842, “EUbOPEN Chemogenomics Library wave 1” (2021)

Tested on: HEK-293T
Assay: Multiplex assay against HEK293T;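 for Population Tubulin-Different-Phenotype (%): share of the cells with healthy nuclei that show this phenotype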
Format: toxicity, cell-based
Settings: human
How it was run: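 With compound added, live cells were imaged on a CQ1 microscope at 37°C and 5% CO2; staining with Hoechst33342, BioTracker Green Microtubule Cytoskeleton Dye, MitoTracker Red and Annexin V Alexa Fluor 680 had been done at seeding. The CellPathfinder machine-learning gating scheme split cells into Hoechst high-intensity objects or normal cells, normal cells into healthy, pyknosed or fragmented nuclei, and pyknosed cells into mitotic or apoptotic. The tubulin, mitochondrial-mass and membrane-permeability phenotypes are per cents of healthy-nucleus cells.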

[1] = 12 h, 1 µM, compound concentration 1 uM, replicate 1
[2] = 12 h, 1 µM, compound concentration 1 uM, replicate 2
[3] = 12 h, 10 µM, compound concentration 10 uM, replicate 1
[4] = 12 h, 10 µM, compound concentration 10 uM, replicate 2
[5] = 24 h, 1 µM, compound concentration 1 uM, replicate 1
[6] = 24 h, 1 µM, compound concentration 1 uM, replicate 2
[7] = 24 h, 10 µM, compound concentration 10 uM, replicate 1
[8] = 24 h, 10 µM, compound concentration 10 uM, replicate 2
[9] = 48 h, 1 µM, compound concentration 1 uM, replicate 1
[10] = 48 h, 1 µM, compound concentration 1 uM, replicate 2
[11] = 48 h, 10 µM, compound concentration 10 uM, replicate 1
[12] = 48 h, 10 µM, compound concentration 10 uM, replicate 2

Cl.Oc1ccc2c3c1O[C@H]1c4[nH]c5c(c4C[C@@]4(O)[C@@H](C2)N(CC2CC2)CC[C@]314)C[C@@]1(O)[C@H]2Cc3ccc(O)c4c3[C@@]1(CCN2CC1CC1)[C@H]5O4
Population Apoptotic (%) [1]: 47%
Population Fragmented Nuclei (%) [1]: 8%
Population Healthy Nuclei (%) [1]: 45%
Population Hoechst High Intensity Objects (%) [1]: 13%
Population Membrane Permeable-Phenotype (%) [1]: 0%
Population Mitochondria Different-Phenotype (%) [1]: 74%
Population Mitotic Cells (%) [1]: 52%
Population Normal (%) [1]: 86%
Population Pyknosed Nuclei (%) [1]: 45%
Population Tubulin-Different-Phenotype (%) [1]: 46%
Total Cell Count [1]: 294
Population Apoptotic (%) [2]: 10%
Population Fragmented Nuclei (%) [2]: 4%
Population Healthy Nuclei (%) [2]: 38%
Population Hoechst High Intensity Objects (%) [2]: 5%
Population Membrane Permeable-Phenotype (%) [2]: 8%
Population Mitochondria Different-Phenotype (%) [2]: 10%
Population Mitotic Cells (%) [2]: 89%
Population Normal (%) [2]: 94%
Population Pyknosed Nuclei (%) [2]: 56%
Population Tubulin-Different-Phenotype (%) [2]: 12%
Total Cell Count [2]: 128
Population Apoptotic (%) [3]: 40%
Population Fragmented Nuclei (%) [3]: 7%
Population Healthy Nuclei (%) [3]: 49%
Population Hoechst High Intensity Objects (%) [3]: 12%
Population Membrane Permeable-Phenotype (%) [3]: 3%
Population Mitochondria Different-Phenotype (%) [3]: 79%
Population Mitotic Cells (%) [3]: 59%
Population Normal (%) [3]: 87%
Population Pyknosed Nuclei (%) [3]: 43%
Population Tubulin-Different-Phenotype (%) [3]: 33%
Total Cell Count [3]: 253
Population Apoptotic (%) [4]: 7%
Population Fragmented Nuclei (%) [4]: 5%
Population Healthy Nuclei (%) [4]: 45%
Population Hoechst High Intensity Objects (%) [4]: 2%
Population Membrane Permeable-Phenotype (%) [4]: 6%
Population Mitochondria Different-Phenotype (%) [4]: 27%
Population Mitotic Cells (%) [4]: 92%
Population Normal (%) [4]: 97%
Population Pyknosed Nuclei (%) [4]: 48%
Population Tubulin-Different-Phenotype (%) [4]: 22%
Total Cell Count [4]: 294
Population Apoptotic (%) [5]: 43%
Population Fragmented Nuclei (%) [5]: 11%
Population Healthy Nuclei (%) [5]: 38%
Population Hoechst High Intensity Objects (%) [5]: 12%
Population Membrane Permeable-Phenotype (%) [5]: 0%
Population Mitochondria Different-Phenotype (%) [5]: 61%
Population Mitotic Cells (%) [5]: 56%
Population Normal (%) [5]: 87%
Population Pyknosed Nuclei (%) [5]: 50%
Population Tubulin-Different-Phenotype (%) [5]: 37%
Total Cell Count [5]: 307
Population Apoptotic (%) [6]: 6%
Population Fragmented Nuclei (%) [6]: 7%
Population Healthy Nuclei (%) [6]: 53%
Population Hoechst High Intensity Objects (%) [6]: 4%
Population Membrane Permeable-Phenotype (%) [6]: 8%
Population Mitochondria Different-Phenotype (%) [6]: 13%
Population Mitotic Cells (%) [6]: 93%
Population Normal (%) [6]: 95%
Population Pyknosed Nuclei (%) [6]: 39%
Population Tubulin-Different-Phenotype (%) [6]: 26%
Total Cell Count [6]: 164
Population Apoptotic (%) [7]: 35%
Population Fragmented Nuclei (%) [7]: 9%
Population Healthy Nuclei (%) [7]: 58%
Population Hoechst High Intensity Objects (%) [7]: 7%
Population Membrane Permeable-Phenotype (%) [7]: 0%
Population Mitochondria Different-Phenotype (%) [7]: 54%
Population Mitotic Cells (%) [7]: 64%
Population Normal (%) [7]: 92%
Population Pyknosed Nuclei (%) [7]: 32%
Population Tubulin-Different-Phenotype (%) [7]: 30%
Total Cell Count [7]: 308
Population Apoptotic (%) [8]: 11%
Population Fragmented Nuclei (%) [8]: 4%
Population Healthy Nuclei (%) [8]: 73%
Population Hoechst High Intensity Objects (%) [8]: 3%
Population Membrane Permeable-Phenotype (%) [8]: 4%
Population Mitochondria Different-Phenotype (%) [8]: 17%
Population Mitotic Cells (%) [8]: 88%
Population Normal (%) [8]: 96%
Population Pyknosed Nuclei (%) [8]: 22%
Population Tubulin-Different-Phenotype (%) [8]: 23%
Total Cell Count [8]: 399
Population Apoptotic (%) [9]: 43%
Population Fragmented Nuclei (%) [9]: 15%
Population Healthy Nuclei (%) [9]: 44%
Population Hoechst High Intensity Objects (%) [9]: 12%
Population Membrane Permeable-Phenotype (%) [9]: 2%
Population Mitochondria Different-Phenotype (%) [9]: 29%
Population Mitotic Cells (%) [9]: 56%
Population Normal (%) [9]: 87%
Population Pyknosed Nuclei (%) [9]: 39%
Population Tubulin-Different-Phenotype (%) [9]: 31%
Total Cell Count [9]: 368
Population Apoptotic (%) [10]: 10%
Population Fragmented Nuclei (%) [10]: 6%
Population Healthy Nuclei (%) [10]: 77%
Population Hoechst High Intensity Objects (%) [10]: 3%
Population Membrane Permeable-Phenotype (%) [10]: 10%
Population Mitochondria Different-Phenotype (%) [10]: 7%
Population Mitotic Cells (%) [10]: 89%
Population Normal (%) [10]: 96%
Population Pyknosed Nuclei (%) [10]: 15%
Population Tubulin-Different-Phenotype (%) [10]: 23%
Total Cell Count [10]: 260
Population Apoptotic (%) [11]: 29%
Population Fragmented Nuclei (%) [11]: 10%
Population Healthy Nuclei (%) [11]: 69%
Population Hoechst High Intensity Objects (%) [11]: 9%
Population Membrane Permeable-Phenotype (%) [11]: 2%
Population Mitochondria Different-Phenotype (%) [11]: 23%
Population Mitotic Cells (%) [11]: 70%
Population Normal (%) [11]: 90%
Population Pyknosed Nuclei (%) [11]: 19%
Population Tubulin-Different-Phenotype (%) [11]: 21%
Total Cell Count [11]: 462
Population Apoptotic (%) [12]: 14%
Population Fragmented Nuclei (%) [12]: 5%
Population Healthy Nuclei (%) [12]: 83%
Population Hoechst High Intensity Objects (%) [12]: 2%
Population Membrane Permeable-Phenotype (%) [12]: 3%
Population Mitochondria Different-Phenotype (%) [12]: 5%
Population Mitotic Cells (%) [12]: 85%
Population Normal (%) [12]: 97%
Population Pyknosed Nuclei (%) [12]: 10%
Population Tubulin-Different-Phenotype (%) [12]: 16%
Total Cell Count [12]: 731

CCN1CCN(c2ccc(Nc3cc(N(C)C(=O)Nc4c(Cl)c(OC)cc(OC)c4Cl)ncn3)cc2)CC1 [INFIGRATINIB]
Population Apoptotic (%) [1]: 26%
Population Fragmented Nuclei (%) [1]: 18%
Population Healthy Nuclei (%) [1]: 37%
Population Hoechst High Intensity Objects (%) [1]: 19%
Population Membrane Permeable-Phenotype (%) [1]: 18%
Population Mitochondria Different-Phenotype (%) [1]: 14%
Population Mitotic Cells (%) [1]: 73%
Population Normal (%) [1]: 80%
Population Pyknosed Nuclei (%) [1]: 44%
Population Tubulin-Different-Phenotype (%) [1]: 52%
Total Cell Count [1]: 470
Population Apoptotic (%) [2]: 14%
Population Fragmented Nuclei (%) [2]: 4%
Population Healthy Nuclei (%) [2]: 84%
Population Hoechst High Intensity Objects (%) [2]: 3%
Population Membrane Permeable-Phenotype (%) [2]: 6%
Population Mitochondria Different-Phenotype (%) [2]: 27%
Population Mitotic Cells (%) [2]: 85%
Population Normal (%) [2]: 96%
Population Pyknosed Nuclei (%) [2]: 11%
Population Tubulin-Different-Phenotype (%) [2]: 81%
Total Cell Count [2]: 1084
Population Apoptotic (%) [3]: 18%
Population Fragmented Nuclei (%) [3]: 19%
Population Healthy Nuclei (%) [3]: 56%
Population Hoechst High Intensity Objects (%) [3]: 14%
Population Membrane Permeable-Phenotype (%) [3]: 7%
Population Mitochondria Different-Phenotype (%) [3]: 10%
Population Mitotic Cells (%) [3]: 81%
Population Normal (%) [3]: 85%
Population Pyknosed Nuclei (%) [3]: 23%
Population Tubulin-Different-Phenotype (%) [3]: 13%
Total Cell Count [3]: 527
Population Apoptotic (%) [4]: 9%
Population Fragmented Nuclei (%) [4]: 7%
Population Healthy Nuclei (%) [4]: 87%
Population Hoechst High Intensity Objects (%) [4]: 2%
Population Membrane Permeable-Phenotype (%) [4]: 5%
Population Mitochondria Different-Phenotype (%) [4]: 11%
Population Mitotic Cells (%) [4]: 90%
Population Normal (%) [4]: 97%
Population Pyknosed Nuclei (%) [4]: 5%
Population Tubulin-Different-Phenotype (%) [4]: 24%
Total Cell Count [4]: 1732
Population Apoptotic (%) [5]: 37%
Population Fragmented Nuclei (%) [5]: 16%
Population Healthy Nuclei (%) [5]: 60%
Population Hoechst High Intensity Objects (%) [5]: 19%
Population Membrane Permeable-Phenotype (%) [5]: 10%
Population Mitochondria Different-Phenotype (%) [5]: 31%
Population Mitotic Cells (%) [5]: 62%
Population Normal (%) [5]: 80%
Population Pyknosed Nuclei (%) [5]: 23%
Population Tubulin-Different-Phenotype (%) [5]: 78%
Total Cell Count [5]: 436
Population Apoptotic (%) [6]: 6%
Population Fragmented Nuclei (%) [6]: 7%
Population Healthy Nuclei (%) [6]: 82%
Population Hoechst High Intensity Objects (%) [6]: 5%
Population Membrane Permeable-Phenotype (%) [6]: 9%
Population Mitochondria Different-Phenotype (%) [6]: 20%
Population Mitotic Cells (%) [6]: 93%
Population Normal (%) [6]: 94%
Population Pyknosed Nuclei (%) [6]: 9%
Population Tubulin-Different-Phenotype (%) [6]: 87%
Total Cell Count [6]: 1343
Population Apoptotic (%) [7]: 19%
Population Fragmented Nuclei (%) [7]: 13%
Population Healthy Nuclei (%) [7]: 76%
Population Hoechst High Intensity Objects (%) [7]: 10%
Population Membrane Permeable-Phenotype (%) [7]: 15%
Population Mitochondria Different-Phenotype (%) [7]: 4%
Population Mitotic Cells (%) [7]: 80%
Population Normal (%) [7]: 89%
Population Pyknosed Nuclei (%) [7]: 9%
Population Tubulin-Different-Phenotype (%) [7]: 24%
Total Cell Count [7]: 608
Population Apoptotic (%) [8]: 10%
Population Fragmented Nuclei (%) [8]: 23%
Population Healthy Nuclei (%) [8]: 74%
Population Hoechst High Intensity Objects (%) [8]: 4%
Population Membrane Permeable-Phenotype (%) [8]: 11%
Population Mitochondria Different-Phenotype (%) [8]: 2%
Population Mitotic Cells (%) [8]: 90%
Population Normal (%) [8]: 95%
Population Pyknosed Nuclei (%) [8]: 2%
Population Tubulin-Different-Phenotype (%) [8]: 26%
Total Cell Count [8]: 3002
